System: Fibroblast
Experiment: Multiplex assay against human fibroblast
Format: toxicity, cell-based
Summary of the method: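 Four dyes were applied at seeding to live cells: Hoechst33342, BioTracker Green Microtubule Cytoskeleton Dye, MitoTracker Red and Annexin V Alexa Fluor 680. Imaging after compound addition used a CQ1 microscope at 37°C and 5% CO2. CellPathfinder machine-learning gating then sorted cells into Hoechst high-intensity objects or normal cells, normal cells into healthy, pyknosed or fragmented nuclei, and pyknosed cells into mitotic or apoptotic, with tubulin, mitochondrial-mass and membrane-permeability phenotypes given as per cents of healthy-nucleus cells.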

[1] = 12 h, 1 µM, compound concentration 1 uM, replicate 1
[2] = 12 h, 1 µM, compound concentration 1 uM, replicate 2
[3] = 12 h, 10 µM, compound concentration 10 uM, replicate 1
[4] = 12 h, 10 µM, compound concentration 10 uM, replicate 2
[5] = 24 h, 1 µM, compound concentration 1 uM, replicate 1
[6] = 24 h, 1 µM, compound concentration 1 uM, replicate 2
[7] = 24 h, 10 µM, compound concentration 10 uM, replicate 1
[8] = 24 h, 10 µM, compound concentration 10 uM, replicate 2
[9] = 48 h, 1 µM, compound concentration 1 uM, replicate 1
[10] = 48 h, 1 µM, compound concentration 1 uM, replicate 2
[11] = 48 h, 10 µM, compound concentration 10 uM, replicate 1
[12] = 48 h, 10 µM, compound concentration 10 uM, replicate 2

For `CC1(COc2ccc3c(c2)ncn3-c2ccc3cccc(N4CCC(N)CC4)c3n2)COC1` [CRENOLANIB], the “Population Apoptotic (%)” value [1] was 61%, the “Population Fragmented Nuclei (%)” value [1] was 27% and the “Population Healthy Nuclei (%)” value [1] was 60%. For the same compound, the “Population Hoechst High Intensity Objects (%)” value [1] was 2%, the “Population Membrane Permeable-Phenotype (%)” value [1] was 0% and the “Population Mitochondria Different-Phenotype (%)” value [1] was 4%. For the same compound, the “Population Mitotic Cells (%)” value [1] was 38%, the “Population Normal (%)” value [1] was 97% and the “Population Pyknosed Nuclei (%)” value [1] was 12%. The “Population Tubulin-Different-Phenotype (%)” value [1] was 48%, the “Population Apoptotic (%)” value [2] was 18% and the “Population Fragmented Nuclei (%)” value [2] was 33%. The “Population Healthy Nuclei (%)” value [2] was 47%, the “Population Hoechst High Intensity Objects (%)” value [2] was 4% and the “Population Membrane Permeable-Phenotype (%)” value [2] was 7%. The “Population Mitochondria Different-Phenotype (%)” value [2] was 9%, the “Population Mitotic Cells (%)” value [2] was 81% and the “Population Normal (%)” value [2] was 95%. The “Population Pyknosed Nuclei (%)” value [2] was 18%, the “Population Tubulin-Different-Phenotype (%)” value [2] was 67% and the “Population Apoptotic (%)” value [3] was 33%. The “Population Fragmented Nuclei (%)” value [3] was 21%, the “Population Healthy Nuclei (%)” value [3] was 48% and the “Population Hoechst High Intensity Objects (%)” value [3] was 4%. For the same compound, the “Population Membrane Permeable-Phenotype (%)” value [3] was 2%, the “Population Mitochondria Different-Phenotype (%)” value [3] was 6% and the “Population Mitotic Cells (%)” value [3] was 66%. The “Population Normal (%)” value [3] was 95%, the “Population Pyknosed Nuclei (%)” value [3] was 30% and the “Population Tubulin-Different-Phenotype (%)” value [3] was 43%. For the same compound, the “Population Apoptotic (%)” value [4] was 34%, the “Population Fragmented Nuclei (%)” value [4] was 29% and the “Population Healthy Nuclei (%)” value [4] was 40%. The “Population Hoechst High Intensity Objects (%)” value [4] was 13%, the “Population Membrane Permeable-Phenotype (%)” value [4] was 6% and the “Population Mitochondria Different-Phenotype (%)” value [4] was 9%. The “Population Mitotic Cells (%)” value [4] was 65%, the “Population Normal (%)” value [4] was 86% and the “Population Tubulin-Different-Phenotype (%)” value [4] was 48%. The “Population Apoptotic (%)” value [5] was 92%, the “Population Fragmented Nuclei (%)” value [5] was 29% and the “Population Healthy Nuclei (%)” value [5] was 60%. For the same compound, the “Population Hoechst High Intensity Objects (%)” value [5] was 0%, the “Population Membrane Permeable-Phenotype (%)” value [5] was 0% and the “Population Mitochondria Different-Phenotype (%)” value [5] was 9%. For the same compound, the “Population Mitotic Cells (%)” value [5] was 7%, the “Population Normal (%)” value [5] was 99% and the “Population Pyknosed Nuclei (%)” value [5] was 9%. The “Population Tubulin-Different-Phenotype (%)” value [5] was 61%, the “Population Apoptotic (%)” value [6] was 50% and the “Population Fragmented Nuclei (%)” value [6] was 41%. The “Population Healthy Nuclei (%)” value [6] was 48%, the “Population Hoechst High Intensity Objects (%)” value [6] was 1% and the “Population Membrane Permeable-Phenotype (%)” value [6] was 4%. The “Population Mitotic Cells (%)” value [6] was 50%, the “Population Normal (%)” value [6] was 98% and the “Population Pyknosed Nuclei (%)” value [6] was 10%. The “Population Tubulin-Different-Phenotype (%)” value [6] was 63%, the “Population Apoptotic (%)” value [7] was 36% and the “Population Fragmented Nuclei (%)” value [7] was 23%. The “Population Healthy Nuclei (%)” value [7] was 51%, the “Population Hoechst High Intensity Objects (%)” value [7] was 16% and the “Population Membrane Permeable-Phenotype (%)” value [7] was 0%. For the same compound, the “Population Mitochondria Different-Phenotype (%)” value [7] was 8%, the “Population Mitotic Cells (%)” value [7] was 63% and the “Population Normal (%)” value [7] was 83%. For the same compound, the “Population Pyknosed Nuclei (%)” value [7] was 24%, the “Population Tubulin-Different-Phenotype (%)” value [7] was 23% and the “Population Apoptotic (%)” value [8] was 34%. The “Population Fragmented Nuclei (%)” value [8] was 25%, the “Population Healthy Nuclei (%)” value [8] was 46% and the “Population Hoechst High Intensity Objects (%)” value [8] was 17%. For the same compound, the “Population Membrane Permeable-Phenotype (%)” value [8] was 6%, the “Population Mitochondria Different-Phenotype (%)” value [8] was 6% and the “Population Mitotic Cells (%)” value [8] was 65%. The “Population Normal (%)” value [8] was 82%, the “Population Pyknosed Nuclei (%)” value [8] was 28% and the “Population Tubulin-Different-Phenotype (%)” value [8] was 38%. For the same compound, the “Population Apoptotic (%)” value [9] was 75%, the “Population Fragmented Nuclei (%)” value [9] was 32% and the “Population Healthy Nuclei (%)” value [9] was 60%. For the same compound, the “Population Hoechst High Intensity Objects (%)” value [9] was 1%, the “Population Membrane Permeable-Phenotype (%)” value [9] was 0% and the “Population Mitochondria Different-Phenotype (%)” value [9] was 8%. For the same compound, the “Population Mitotic Cells (%)” value [9] was 25%, the “Population Normal (%)” value [9] was 98% and the “Population Pyknosed Nuclei (%)” value [9] was 7%. The “Population Tubulin-Different-Phenotype (%)” value [9] was 55%, the “Population Apoptotic (%)” value [10] was 20% and the “Population Fragmented Nuclei (%)” value [10] was 44%. For the same compound, the “Population Healthy Nuclei (%)” value [10] was 44%, the “Population Hoechst High Intensity Objects (%)” value [10] was 0% and the “Population Membrane Permeable-Phenotype (%)” value [10] was 5%. The “Population Mitochondria Different-Phenotype (%)” value [10] was 7%, the “Population Mitotic Cells (%)” value [10] was 80% and the “Population Normal (%)” value [10] was 99%. For the same compound, the “Population Pyknosed Nuclei (%)” value [10] was 12%, the “Population Tubulin-Different-Phenotype (%)” value [10] was 74% and the “Population Apoptotic (%)” value [11] was 42%. For the same compound, the “Population Fragmented Nuclei (%)” value [11] was 16%, the “Population Healthy Nuclei (%)” value [11] was 62% and the “Population Hoechst High Intensity Objects (%)” value [11] was 24%. For the same compound, the “Population Membrane Permeable-Phenotype (%)” value [11] was 1%, the “Population Mitochondria Different-Phenotype (%)” value [11] was 6% and the “Population Mitotic Cells (%)” value [11] was 57%. For the same compound, the “Population Normal (%)” value [11] was 75%, the “Population Pyknosed Nuclei (%)” value [11] was 21% and the “Population Tubulin-Different-Phenotype (%)” value [11] was 23%. For the same compound, the “Population Apoptotic (%)” value [12] was 37%, the “Population Fragmented Nuclei (%)” value [12] was 23% and the “Population Healthy Nuclei (%)” value [12] was 42%. The “Population Hoechst High Intensity Objects (%)” value [12] was 21%, the “Population Mitotic Cells (%)” value [12] was 62% and the “Population Normal (%)” value [12] was 78%. The “Population Pyknosed Nuclei (%)” value [12] was 33% and the “Population Tubulin-Different-Phenotype (%)” value [12] was 27%.

— ChEMBL document CHEMBL5058577, “EUbOPEN Chemogenomics Library 2 (Multiplex)” (2022)
